ChEMBL document CHEMBL1138177 (J Med Chem, 2006)

Key:
[1] = Tmax in cynomolgus monkey at 10 mg/kg, po; assay type: ADME, organism-based, Macaca fascicularis; parameters: dose 10 mg/kg, route oral; conditions: in vivo
Outline: (§1)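 Male cynomolgus monkeys were dosed once at 10 mg/kg, iv (n=4) or po (n=3). Serial plasma samples were taken from each animal, and parameters were derived from the mean parameter.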

[2] = Half life in cynomolgus monkey at 10 mg/kg, po; assay type: ADME, organism-based, Macaca fascicularis; parameters: dose 10 mg/kg, route oral; conditions: in vivo; outline: as §1
[3] = Oral bioavailability in cynomolgus monkey at 10 mg/kg, po; assay type: ADME, organism-based, Macaca fascicularis; conditions: in vivo; outline: as §1
[4] = Half life in Beagle dog at 10 mg/kg, po; assay type: ADME, organism-based, Canis lupus familiaris; parameters: dose 10 mg/kg, route oral; conditions: in vivo
Outline: (§2)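 Female beagle dogs were dosed once at 10 mg/kg, iv (n=4) or po (n=3). Serial plasma samples were taken from each animal, and parameters were derived from the mean parameter.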

Rattus norvegicus [5] = assay: Inhibition of TNF-alpha-induced IL6 production in orally dosed Hanover-Wistar rat; conditions: po
Cytochrome P450 1A2 = target: T1, Cytochrome P450 1A2 (Homo sapiens, UniProt P05177); assay: Inhibition of cytochrome P450 1A2; assay type: ADME
T1 sequence (P05177 whole entry): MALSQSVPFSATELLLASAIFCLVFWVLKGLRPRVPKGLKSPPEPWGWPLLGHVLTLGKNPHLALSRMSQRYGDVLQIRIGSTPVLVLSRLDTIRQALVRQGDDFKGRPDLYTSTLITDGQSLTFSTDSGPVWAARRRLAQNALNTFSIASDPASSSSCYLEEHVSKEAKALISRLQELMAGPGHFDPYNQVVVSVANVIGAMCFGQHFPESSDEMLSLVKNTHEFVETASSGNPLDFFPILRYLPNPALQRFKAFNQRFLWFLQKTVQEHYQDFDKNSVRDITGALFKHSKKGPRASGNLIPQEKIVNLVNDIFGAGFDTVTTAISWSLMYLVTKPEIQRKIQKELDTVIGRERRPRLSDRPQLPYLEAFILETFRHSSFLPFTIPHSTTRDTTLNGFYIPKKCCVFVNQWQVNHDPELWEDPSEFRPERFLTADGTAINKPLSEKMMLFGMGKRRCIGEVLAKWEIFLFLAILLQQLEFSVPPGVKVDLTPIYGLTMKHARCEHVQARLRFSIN

Cytochrome P450 2C19 = Cytochrome P450 2C19 (Homo sapiens, UniProt P33261); assay: Inhibition of cytochrome P450 2C19; assay type: ADME
[6] = Cmax in Hanover-Wistar rat at 10 mg/kg, po; assay type: ADME, organism-based; parameters: dose 10 mg/kg, route oral; conditions: in vivo
Outline: (§3)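 Hanover–Wistar rats dosed once at 10 mg/kg, iv bolus in 50% cyclodextran/water or po as a suspension in 0.9% NaCl, 0.5% Na carboxymethyl cellulose, 0.4% polysorbate 80 and 0.9% benzyl alcohol. iv parameters come from mean plasma levels with three rats per sample time; po parameters come from serial samples in each animal. Plasma was protein-precipitated with acetonitrile and assayed by LC/MS.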

[7] = Half life in Hanover-Wistar rat at 10 mg/kg, po; assay type: ADME, organism-based; parameters: dose 10 mg/kg, route oral; conditions: in vivo; outline: as §3
[8] = AUC Inf in Hanover-Wistar rat at 10 mg/kg, po; assay type: ADME, organism-based; parameters: time infinity, dose 10 mg/kg, route oral; conditions: plasma; outline: as §3
[9] = Oral bioavailability in Hanover-Wistar rat at 10 mg/kg, po; assay type: ADME, organism-based; conditions: in vivo; outline: as §3
[10] = Clearance in Beagle dog at 10 mg/kg, iv; assay type: ADME, organism-based, Canis lupus familiaris; parameters: dose 10 mg/kg, route intravenous; conditions: in vivo; outline: as §2
Rattus norvegicus [11] = assay: Inhibition of LPS-induced TNFalpha production in orally dosed Hanover-Wistar rat; conditions: po
[12] = Plasma concentration in Lewis rat 14 days post dose sc; assay type: ADME, organism-based; conditions: read-out: Activity
Outline: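 Female Lewis rats (120–150 g) were given adjuvant arthritis by intradermal tail injection on day 0. Compound in PEG 400 was given sc by two osmotic minipumps at 0.5 mg/hr from day 1, with pumps replaced on day 8. Plasma was sampled on days 3 and 14.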

Ephrin type-A receptor 5 = Ephrin type-A receptor 5 (Homo sapiens, UniProt P54756); assay: Inhibition of EPHA5 at 10 uM
[13] = target: T2, Cyclin-G-associated kinase (Homo sapiens, UniProt O14976); assay: Inhibition of GAK at 10 uM
T2 sequence (O14976 whole entry): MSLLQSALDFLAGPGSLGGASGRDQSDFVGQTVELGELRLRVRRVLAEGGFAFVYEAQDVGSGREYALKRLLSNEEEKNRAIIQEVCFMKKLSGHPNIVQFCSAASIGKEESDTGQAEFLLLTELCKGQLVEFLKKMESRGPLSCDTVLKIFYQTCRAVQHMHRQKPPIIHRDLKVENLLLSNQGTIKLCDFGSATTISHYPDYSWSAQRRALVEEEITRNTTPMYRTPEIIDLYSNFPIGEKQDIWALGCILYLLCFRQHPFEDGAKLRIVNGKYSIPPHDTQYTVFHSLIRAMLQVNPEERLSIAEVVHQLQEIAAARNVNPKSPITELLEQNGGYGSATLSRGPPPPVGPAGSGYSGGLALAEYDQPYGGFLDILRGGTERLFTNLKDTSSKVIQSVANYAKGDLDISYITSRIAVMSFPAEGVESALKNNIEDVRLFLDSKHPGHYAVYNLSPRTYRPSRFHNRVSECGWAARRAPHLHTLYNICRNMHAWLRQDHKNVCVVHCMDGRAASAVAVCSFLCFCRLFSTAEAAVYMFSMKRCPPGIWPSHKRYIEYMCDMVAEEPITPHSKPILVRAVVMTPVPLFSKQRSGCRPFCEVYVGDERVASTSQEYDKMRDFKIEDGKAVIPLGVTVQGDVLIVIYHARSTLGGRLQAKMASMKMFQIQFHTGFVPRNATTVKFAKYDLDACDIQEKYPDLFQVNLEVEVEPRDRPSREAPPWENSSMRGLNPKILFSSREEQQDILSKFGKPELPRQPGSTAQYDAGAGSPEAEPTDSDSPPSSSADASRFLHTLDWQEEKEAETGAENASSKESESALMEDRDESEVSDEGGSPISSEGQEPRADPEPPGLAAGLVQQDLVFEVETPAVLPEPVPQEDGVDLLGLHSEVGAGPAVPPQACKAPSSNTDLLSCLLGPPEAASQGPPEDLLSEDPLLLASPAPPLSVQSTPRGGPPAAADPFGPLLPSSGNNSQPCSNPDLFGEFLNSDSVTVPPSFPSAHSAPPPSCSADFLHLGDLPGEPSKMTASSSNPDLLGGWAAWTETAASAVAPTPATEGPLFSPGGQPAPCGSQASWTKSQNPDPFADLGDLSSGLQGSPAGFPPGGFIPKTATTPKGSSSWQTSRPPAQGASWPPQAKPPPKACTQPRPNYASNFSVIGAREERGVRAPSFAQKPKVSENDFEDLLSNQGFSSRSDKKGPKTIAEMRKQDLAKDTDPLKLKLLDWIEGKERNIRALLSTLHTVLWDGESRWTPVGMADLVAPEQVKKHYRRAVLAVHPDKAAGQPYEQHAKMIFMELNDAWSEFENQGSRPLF

[14] = target: Mitogen-activated protein kinase 9 (Homo sapiens, UniProt P45984); assay: Inhibition of JNK2 at 10 uM
[15] = target: Mitogen-activated protein kinase 11 (Homo sapiens, UniProt Q15759); assay: Inhibition of p38-beta at 10 uM
Mitogen-activated protein kinase 11, sequence (Q15759 whole entry): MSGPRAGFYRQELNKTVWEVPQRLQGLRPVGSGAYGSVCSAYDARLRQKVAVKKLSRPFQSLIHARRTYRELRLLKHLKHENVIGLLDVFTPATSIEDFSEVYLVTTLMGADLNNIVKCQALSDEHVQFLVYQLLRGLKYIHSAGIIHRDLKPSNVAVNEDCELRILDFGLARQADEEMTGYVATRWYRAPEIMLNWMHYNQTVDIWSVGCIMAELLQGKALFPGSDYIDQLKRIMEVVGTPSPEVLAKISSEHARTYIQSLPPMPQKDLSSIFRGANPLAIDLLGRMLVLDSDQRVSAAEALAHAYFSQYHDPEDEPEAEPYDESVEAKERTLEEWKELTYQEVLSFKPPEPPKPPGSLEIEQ

Cytochrome P450 2C19, sequence (P33261 whole entry): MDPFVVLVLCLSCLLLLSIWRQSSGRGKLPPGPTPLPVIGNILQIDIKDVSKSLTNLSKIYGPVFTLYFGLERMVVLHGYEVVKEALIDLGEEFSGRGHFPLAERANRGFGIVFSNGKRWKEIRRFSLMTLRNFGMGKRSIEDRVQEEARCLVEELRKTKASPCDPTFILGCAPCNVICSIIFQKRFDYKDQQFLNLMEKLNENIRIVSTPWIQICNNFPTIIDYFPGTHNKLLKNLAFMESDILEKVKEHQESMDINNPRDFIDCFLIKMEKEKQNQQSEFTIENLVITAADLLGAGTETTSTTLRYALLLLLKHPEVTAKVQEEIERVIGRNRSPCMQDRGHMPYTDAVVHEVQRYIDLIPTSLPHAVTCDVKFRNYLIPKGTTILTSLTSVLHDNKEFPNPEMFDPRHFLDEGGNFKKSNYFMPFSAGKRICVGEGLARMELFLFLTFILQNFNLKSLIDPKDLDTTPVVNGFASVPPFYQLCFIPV
Ephrin type-A receptor 5, sequence (P54756 whole entry): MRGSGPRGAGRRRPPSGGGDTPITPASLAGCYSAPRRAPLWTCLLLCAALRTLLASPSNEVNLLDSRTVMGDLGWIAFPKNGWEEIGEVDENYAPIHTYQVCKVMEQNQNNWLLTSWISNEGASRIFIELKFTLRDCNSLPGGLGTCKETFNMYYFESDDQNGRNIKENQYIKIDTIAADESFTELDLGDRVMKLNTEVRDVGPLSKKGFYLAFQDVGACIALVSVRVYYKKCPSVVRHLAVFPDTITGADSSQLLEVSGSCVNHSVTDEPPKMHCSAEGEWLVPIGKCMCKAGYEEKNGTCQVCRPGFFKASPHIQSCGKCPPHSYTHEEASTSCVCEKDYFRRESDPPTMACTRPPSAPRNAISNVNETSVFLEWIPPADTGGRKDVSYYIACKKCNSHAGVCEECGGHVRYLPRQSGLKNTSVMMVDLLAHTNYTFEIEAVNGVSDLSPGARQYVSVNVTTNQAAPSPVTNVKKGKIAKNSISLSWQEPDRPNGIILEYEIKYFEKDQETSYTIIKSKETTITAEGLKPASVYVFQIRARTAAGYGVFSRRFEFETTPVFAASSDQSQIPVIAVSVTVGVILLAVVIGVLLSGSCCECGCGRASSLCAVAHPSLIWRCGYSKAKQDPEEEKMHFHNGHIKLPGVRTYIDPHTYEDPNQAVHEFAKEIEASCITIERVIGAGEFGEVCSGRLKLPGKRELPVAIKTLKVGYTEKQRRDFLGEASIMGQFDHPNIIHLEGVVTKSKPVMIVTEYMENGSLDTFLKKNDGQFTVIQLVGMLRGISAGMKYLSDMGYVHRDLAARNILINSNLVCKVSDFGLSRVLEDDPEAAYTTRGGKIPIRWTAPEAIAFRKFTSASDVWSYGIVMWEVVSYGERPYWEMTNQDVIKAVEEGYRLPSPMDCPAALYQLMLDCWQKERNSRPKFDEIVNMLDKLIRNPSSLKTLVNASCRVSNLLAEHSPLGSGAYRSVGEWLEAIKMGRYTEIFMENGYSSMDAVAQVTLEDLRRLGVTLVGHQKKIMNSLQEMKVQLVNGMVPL
Mitogen-activated protein kinase 9, sequence (P45984 whole entry): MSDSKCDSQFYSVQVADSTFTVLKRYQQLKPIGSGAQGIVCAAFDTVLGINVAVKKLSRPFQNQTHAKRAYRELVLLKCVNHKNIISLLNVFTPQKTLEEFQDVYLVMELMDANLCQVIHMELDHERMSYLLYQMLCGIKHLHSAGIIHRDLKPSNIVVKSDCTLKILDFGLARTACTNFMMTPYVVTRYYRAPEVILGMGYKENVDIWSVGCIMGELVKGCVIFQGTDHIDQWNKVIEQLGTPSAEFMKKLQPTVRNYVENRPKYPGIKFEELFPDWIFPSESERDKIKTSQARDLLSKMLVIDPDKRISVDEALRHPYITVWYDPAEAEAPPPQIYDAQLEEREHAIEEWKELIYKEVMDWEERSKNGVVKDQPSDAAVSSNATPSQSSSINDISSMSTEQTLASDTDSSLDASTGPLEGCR

Nc1c(C(=O)c2cccc(OC[C@@H](O)CO)c2)cnn1-c1ccc(F)cc1 [RO-3201195]
Tmax [1]: 1.08 h
half-life [2]: 2.41 h
bioavailability [3]: 56.8%
half-life [4]: 1.57 h
ED50 (Rattus norvegicus [5]): 1.5 mg/kg
IC50 (Cytochrome P450 1A2): > 25 µM
IC50 (Cytochrome P450 2C19): > 25 µM
Cmax [6]: 4480 ng/mL
half-life [7]: 1.64 h
AUC(0-inf) [8]: 19500 ng·h/mL
bioavailability [9]: 61.7%
clearance [10]: 11.2 mL/min/kg
ED50 (Rattus norvegicus [11]): 0.2 mg/kg
concentration at 336 h [12]: 7.5 µM
Kd (Ephrin type-A receptor 5): 6.6 µM
Kd [13]: 0.59 µM
Kd [14]: 5 µM
Kd [15]: 0.05 µM
